Tests used:
Type in all cases: functional
K562 = experiment: Growth inhibition of human K562 cells after 72 hrs by SRB assay; details: K562, 72 h
Summary of the method: (§1)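 Cells kept in RPMI 1640 with 10% FBS, 2 mM L-glutamine, penicillin and streptomycin at 37 °C, 5% CO2. They were seeded at 5000 per well and allowed to attach in drug-free medium (24 h; also stated as 18 h). Compound dilutions in DMSO/EtOH were added for 72 h. Cells were fixed with cold TCA, stained with SRB, solubilised in Tris and read at 490 nm.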

A549 = experiment: Growth inhibition of human A549 after 72 hrs by SRB assay; details: A549, 72 h; summary of the method: as §1
SK-MEL-28 = experiment: Growth inhibition of human SK-MEL-28 cells after 72 hrs by SRB assay; details: SK-MEL-28, 72 h; summary of the method: as §1
HT-29 = experiment: Growth inhibition of human HT-29 cells after 72 hrs by SRB assay; details: HT-29, 72 h; summary of the method: as §1
LoVo [1] = experiment: Growth inhibition of human LoVo after 72 hrs by SRB assay; summary of the method: as §1
LoVo [2] = experiment: Growth inhibition of human Doxorubicin-resistant LoVo cells after 72 hrs by SRB assay; summary of the method: as §1
DU-145 = experiment: Growth inhibition of human DU145 cells after 72 hrs by SRB assay; details: DU-145, 72 h; summary of the method: as §1
LNCaP = experiment: Growth inhibition of human LNCAP cells after 72 hrs by SRB assay; summary of the method: as §1
SK-BR-3 = experiment: Growth inhibition of human SKBR3 cells after 72 hrs by SRB assay; details: SK-BR-3, 72 h; summary of the method: as §1
SK-OV-3 = experiment: Growth inhibition of human SKOV3 cells after 72 hrs by SRB assay; details: SK-OV-3, 72 h; summary of the method: as §1
[3] = Growth inhibition of human IGROV cells after 72 hrs by SRB assay; summary of the method: as §1
[4] = Growth inhibition of human IGROV-ET cells after 72 hrs by SRB assay; summary of the method: as §1
PANC-1 = experiment: Growth inhibition of human PANC1 cells after 72 hrs by SRB assay; details: PANC-1, 72 h; summary of the method: as §1
[5] = read-out: LC50 (the source's name)

With C[C@]1(CCCCCCCCCCc2ccccc2)C[C@](C)(CC(=O)O)OO1 [ANDAVADOIC ACID] the GI50 (K562) was 0.497 µM, the TGI (K562) was 1.01 µM and the CC50 (K562; [5]) was 2.07 µM. It also gave a GI50 (A549) of 0.714 µM, a TGI (A549) of 1.29 µM and a CC50 (A549; [5]) of 2.33 µM. For the same compound, the GI50 (SK-MEL-28) was 0.698 µM, the TGI (SK-MEL-28) was 1.14 µM and the CC50 (SK-MEL-28; [5]) was 1.86 µM. For the same compound, the GI50 (HT-29) was 0.643 µM, the TGI (HT-29) was 1.13 µM and the CC50 (HT-29; [5]) was 1.98 µM. The GI50 (LoVo [1]) was 0.635 µM, the TGI (LoVo [1]) was 1.21 µM and the CC50 (LoVo [1]; [5]) was 2.31 µM. The GI50 (LoVo [2]) was 0.539 µM, the TGI (LoVo [2]) was 0.951 µM and the CC50 (LoVo [2]; [5]) was 1.68 µM. It also gave a GI50 (DU-145) of 0.627 µM, a TGI (DU-145) of 0.991 µM and a CC50 (DU-145; [5]) of 1.56 µM. For the same compound, the GI50 (LNCaP) was 0.478 µM, the TGI (LNCaP) was 0.863 µM and the CC50 (LNCaP; [5]) was 1.56 µM. It also gave a GI50 (SK-BR-3) of 0.914 µM, a TGI (SK-BR-3) of 1.69 µM and a CC50 (SK-BR-3; [5]) of 2.66 µM. For the same compound, the GI50 (SK-OV-3) was 0.698 µM, the TGI (SK-OV-3) was 1.12 µM and the CC50 (SK-OV-3; [5]) was 1.81 µM. The GI50 [3] was 0.102 µM, the TGI [3] was 0.261 µM and the CC50 [3, 5] was 1.83 µM. The GI50 [4] was 0.133 µM, the TGI [4] was 0.39 µM and the CC50 [4, 5] was 1.34 µM. For the same compound, the GI50 (PANC-1) was 0.526 µM, the TGI (PANC-1) was 0.961 µM and the CC50 (PANC-1; [5]) was 1.75 µM.

— ChEMBL document CHEMBL1150046, “Three new cyclic peroxides from the marine sponge Plakortis aff simplex” (2003)
